{
  "source": "ChEMBL document CHEMBL2434893",
  "about": "“Synthesis, DNA binding and anti-leukemic activity of an aminoacyl nucleolipid” (Bioorg Med Chem Lett, 2013)",
  "key": {"BT-549": {"test_system": "BT-549", "assay": "Cytotoxicity against human BT549 cells assessed as cell growth at 10 uM after 48 hrs by SRB assay relative to control", "assay_type": "functional", "settings": "BT-549, 48 h, read-out: Activity", "how_it_was_run": "(§1)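 NCI Developmental Therapeutics Program 60-cell-line screen at a single dose of 10 μM. Cells incubated with compound for 48 h at 37 °C before viability determination.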"}, "[1]": {"assay": "Binding affinity to GRP78 duplex DNA (unknown origin) at 0.2 to 3.9 mM by CD spectrophotometric analysis", "how_it_was_run": "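CD spectra recorded on duplex DNA (1.1 μM) in phosphate buffer (140 mM KCl, 1 mM MgCl₂, 5 mM sodium phosphate, pH 7.2) titrated with ligand 0–3.9 mM. Samples prepared as for melting. Molar ellipticity followed at the 260–280 nm maximum and the 248 nm minimum.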"}, "SK-OV-3": {"test_system": "SK-OV-3", "assay": "Cytotoxicity against human SKOV3 cells assessed as cell growth at 10 uM after 48 hrs by SRB assay relative to control", "assay_type": "functional", "settings": "SK-OV-3, 48 h, read-out: Activity", "how_it_was_run": "(§2)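 Single-dose (10 μM) screen run by the NCI Developmental Therapeutics Program on its 60 human cancer cell line panel. Viability was determined after 48 h incubation with the cells at 37 °C.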"}, "SW-620": {"test_system": "SW-620", "assay": "Cytotoxicity against human SW620 cells assessed as cell growth at 10 uM after 48 hrs by SRB assay relative to control", "assay_type": "functional", "settings": "SW-620, 48 h, read-out: Activity", "how_it_was_run": "as §2"}, "Malme-3M": {"test_system": "Malme-3M", "assay": "Cytotoxicity against human MALME-3M cells assessed as cell growth at 10 uM after 48 hrs by SRB assay relative to control", "assay_type": "functional", "settings": "read-out: Activity", "how_it_was_run": "as §1"}, "MOLT-4": {"test_system": "MOLT-4", "assay": "Cytotoxicity against human MOLT4 cells assessed as cell growth at 10 uM after 48 hrs by SRB assay relative to control", "assay_type": "functional", "settings": "MOLT-4, 48 h, read-out: Activity", "how_it_was_run": "as §1"}, "[2]": {"assay": "Binding affinity to GRP78 duplex DNA (unknown origin) after 36 hrs by gel shift mobility assay", "how_it_was_run": "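Complementary strands (0.57 μM) annealed in 30% sucrose in TAE buffer (89 mM Tris/acetate, 2.5 mM EDTA, […]), incubated 36 h at 37 °C with ligand at 0, 5, 25, 50, 100 equiv per DNA phosphate (0, 0.2, 0.9, 1.9, 3.9 mM). Run on 24% native PAGE. DNA bands visualized by UV-shadowing at 260 nm. K_D taken from the duplex band ratio with versus without ligand.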"}, "[3]": {"assay": "Binding affinity to GRP78 duplex DNA (unknown origin) assessed as DNA-compound complex formation at 3.9 mM measured at 36 hrs by dynamic light scattering analysis relative to control", "how_it_was_run": "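DNA (1.1 μM), with or without ligand at 3.9 mM, incubated 36 h in phosphate buffer. Particle size then measured by dynamic light scattering against native DNA and ligand alone.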"}, "MDA-MB-435": {"test_system": "MDA-MB-435", "assay": "Cytotoxicity against human MDA-MB-435 cells assessed as cell growth at 10 uM after 48 hrs by SRB assay relative to control", "assay_type": "functional", "settings": "MDA-MB-435, 48 h, read-out: Activity", "how_it_was_run": "as §1"}, "UACC-62": {"test_system": "UACC-62", "assay": "Cytotoxicity against human UACC62 cells assessed as cell growth at 10 uM after 48 hrs by SRB assay relative to control", "assay_type": "functional", "settings": "UACC-62, 48 h, read-out: Activity", "how_it_was_run": "as §2"}, "SK-MEL-28": {"test_system": "SK-MEL-28", "assay": "Cytotoxicity against human SK-MEL-28 cells assessed as cell growth at 10 uM after 48 hrs by SRB assay relative to control", "assay_type": "functional", "settings": "SK-MEL-28, 48 h, read-out: Activity", "how_it_was_run": "as §1"}, "OVCAR-3": {"test_system": "OVCAR-3", "assay": "Cytotoxicity against human OVCAR3 cells assessed as cell growth at 10 uM after 48 hrs by SRB assay relative to control", "assay_type": "functional", "settings": "OVCAR-3, 48 h, read-out: Activity", "how_it_was_run": "as §1"}, "U-251": {"test_system": "U-251", "assay": "Cytotoxicity against human U251 cells assessed as cell growth at 10 uM after 48 hrs by SRB assay relative to control", "assay_type": "functional", "settings": "U-251, 48 h, read-out: Activity", "how_it_was_run": "as §2"}, "ACHN": {"test_system": "ACHN", "assay": "Cytotoxicity against human ACHN cells assessed as cell growth at 10 uM after 48 hrs by SRB assay relative to control", "assay_type": "functional", "settings": "read-out: Activity", "how_it_was_run": "as §1"}, "KM12": {"test_system": "KM12", "assay": "Cytotoxicity against human KM12 cells assessed as cell growth at 10 uM after 48 hrs by SRB assay relative to control", "assay_type": "functional", "settings": "KM12, 48 h, read-out: Activity", "how_it_was_run": "as §1"}, "COLO 205": {"test_system": "COLO 205", "assay": "Cytotoxicity against human COLO205 cells assessed as cell growth at 10 uM after 48 hrs by SRB assay relative to control", "assay_type": "functional", "settings": "COLO 205, 48 h, read-out: Activity", "how_it_was_run": "as §1"}, "UO-31": {"test_system": "UO-31", "assay": "Cytotoxicity against human UO31 cells assessed as cell growth at 10 uM after 48 hrs by SRB assay relative to control", "assay_type": "functional", "settings": "UO-31, 48 h, read-out: Activity", "how_it_was_run": "as §2"}, "HT-29": {"test_system": "HT-29", "assay": "Cytotoxicity against human HT-29 cells assessed as cell growth at 10 uM after 48 hrs by SRB assay relative to control", "assay_type": "functional", "settings": "HT-29, 48 h, read-out: Activity", "how_it_was_run": "as §1"}, "SF-268": {"test_system": "SF-268", "assay": "Cytotoxicity against human SF268 cells assessed as cell growth at 10 uM after 48 hrs by SRB assay relative to control", "assay_type": "functional", "settings": "SF-268, 48 h, read-out: Activity", "how_it_was_run": "as §1"}, "M14": {"test_system": "M14", "assay": "Cytotoxicity against human M14 cells assessed as cell growth at 10 uM after 48 hrs by SRB assay relative to control", "assay_type": "functional", "settings": "M14, 48 h, read-out: Activity", "how_it_was_run": "as §1"}, "HOP-62": {"test_system": "HOP-62", "assay": "Cytotoxicity against human HOP62 cells assessed as cell growth at 10 uM after 48 hrs by SRB assay relative to control", "assay_type": "functional", "settings": "HOP-62, 48 h, read-out: Activity", "how_it_was_run": "as §1"}, "HL-60(TB)": {"test_system": "HL-60(TB)", "assay": "Cytotoxicity against human HL-60(TB) cells assessed as cell growth at 10 uM after 48 hrs by SRB assay relative to control", "assay_type": "functional", "settings": "HL-60, 48 h, read-out: Activity", "how_it_was_run": "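Single-dose screen run by the NCI Developmental Therapeutics Program on its 60 human cancer cell line panel, leukemia lines included. Cells were exposed to 10 μM ligand and incubated at 37 °C for 48 h. Cell viability was then determined.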"}, "SN12C": {"test_system": "SN12C", "assay": "Cytotoxicity against human SN12C cells assessed as cell growth at 10 uM after 48 hrs by SRB assay relative to control", "assay_type": "functional", "settings": "read-out: Activity", "how_it_was_run": "as §2"}, "CCRF-CEM": {"test_system": "CCRF-CEM", "assay": "Cytotoxicity against human CCRF-CEM cells assessed as cell growth at 10 uM after 48 hrs by SRB assay relative to control", "assay_type": "functional", "settings": "read-out: Activity", "how_it_was_run": "as §1"}, "RXF 393": {"test_system": "RXF 393", "assay": "Cytotoxicity against human RXF393 cells assessed as cell growth at 10 uM after 48 hrs by SRB assay relative to control", "assay_type": "functional", "settings": "RXF 393, 48 h, read-out: Activity", "how_it_was_run": "as §1"}, "[4]": {"assay": "Binding affinity to GRP78 duplex DNA (unknown origin) assessed as change in melting temperature at 0.2 mM after 36 hrs by thermal denaturation assay", "how_it_was_run": "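Duplex DNA (1.1 μM) annealed from complementary strands in phosphate buffer (140 mM KCl, 1 mM MgCl₂, 5 mM sodium phosphate, pH 7.2), with ligand 0.2–3.9 mM. Melting followed as % hyperchromicity at 260 nm over 5–90 °C. Tm shift measured against native duplex.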"}, "IGROV-1": {"test_system": "IGROV-1", "assay": "Cytotoxicity against human IGROV1 cells assessed as cell growth at 10 uM after 48 hrs by SRB assay relative to control", "assay_type": "functional", "settings": "IGROV-1, 48 h, read-out: Activity", "how_it_was_run": "as §1"}},
  "note": "pKd: −log10 of the molar value. Calls of active or inactive are those of the source. The rule behind the calls is not given here.",
  "data": [
    {"smiles": "CCCCCCCCCCCCCCCC(=O)O[C@@H]1[C@H](OC(=O)CCCCCCCCCCCCCCC)[C@@H](C(=O)N[C@@H](CCCCN)C(=O)OC)O[C@H]1n1cnc2c(=O)[nH]c(NC(=O)C(C)C)nc21.Cl", "values": [
      {"measurement": "growth at 10 µM", "setting": "BT-549", "result": 105, "unit": "%"},
      {"measurement": "Activity", "setting": "[1]", "result": "Active"},
      {"measurement": "growth at 10 µM", "setting": "SK-OV-3", "result": 99.4, "unit": "%"},
      {"measurement": "growth at 10 µM", "setting": "SW-620", "result": 104, "unit": "%"},
      {"measurement": "growth at 10 µM", "setting": "Malme-3M", "result": 98.5, "unit": "%"},
      {"measurement": "growth at 10 µM", "setting": "MOLT-4", "result": 93.4, "unit": "%"},
      {"measurement": "pKd", "setting": "[2]", "result": 3.15},
      {"measurement": "fold change (FC)", "setting": "[3]", "result": "> 2"},
      {"measurement": "growth at 10 µM", "setting": "MDA-MB-435", "result": 99.7, "unit": "%"},
      {"measurement": "growth at 10 µM", "setting": "UACC-62", "result": 112, "unit": "%"},
      {"measurement": "growth at 10 µM", "setting": "SK-MEL-28", "result": 113, "unit": "%"},
      {"measurement": "growth at 10 µM", "setting": "OVCAR-3", "result": 105, "unit": "%"},
      {"measurement": "growth at 10 µM", "setting": "U-251", "result": 90.2, "unit": "%"},
      {"measurement": "growth at 10 µM", "setting": "ACHN", "result": 102, "unit": "%"},
      {"measurement": "growth at 10 µM", "setting": "KM12", "result": 95, "unit": "%"},
      {"measurement": "growth at 10 µM", "setting": "COLO 205", "result": 101, "unit": "%"},
      {"measurement": "growth at 10 µM", "setting": "UO-31", "result": 87.1, "unit": "%"},
      {"measurement": "growth at 10 µM", "setting": "HT-29", "result": 98.2, "unit": "%"},
      {"measurement": "growth at 10 µM", "setting": "SF-268", "result": 97.1, "unit": "%"},
      {"measurement": "growth at 10 µM", "setting": "M14", "result": 93.7, "unit": "%"},
      {"measurement": "growth at 10 µM", "setting": "HOP-62", "result": 104, "unit": "%"},
      {"measurement": "growth at 10 µM", "setting": "HL-60(TB)", "result": 98.3, "unit": "%"},
      {"measurement": "growth at 10 µM", "setting": "SN12C", "result": 105, "unit": "%"},
      {"measurement": "growth at 10 µM", "setting": "CCRF-CEM", "result": 86, "unit": "%"},
      {"measurement": "growth at 10 µM", "setting": "RXF 393", "result": 105, "unit": "%"},
      {"measurement": "ΔTm", "setting": "[4]", "result": 4, "unit": "°C"},
      {"measurement": "growth at 10 µM", "setting": "IGROV-1", "result": 91.8, "unit": "%"}
    ]}
  ]
}
